Source: ChEMBL document CHEMBL5329221, “A covalent fragment-based strategy targeting a novel cysteine to inhibit activity of mutant EGFR kinase” (RSC Med Chem, 2023)
Activity calls are given as the source filed them. No cut-off for these calls is given here.

Legend:
[1] = biological target: MAP kinase-interacting serine/threonine-protein kinase 1 (Homo sapiens) (UniProt Q9BUB5); assay: Inhibition of human MNK1 assessed as decrease in substrate phosphorylation using 5FAM-KKKVSRSGLYRSPSMPENLNRPR-COOH as substrate preincubated for 15 mins followed by substrate addition in presence of 1mM of ATP and measured after 45 mins by microplate reader analysis; conditions: time 60.0 min
Chain of MAP kinase-interacting serine/threonine-protein kinase 1 (Homo sapiens) (Q9BUB5 whole entry, looked up): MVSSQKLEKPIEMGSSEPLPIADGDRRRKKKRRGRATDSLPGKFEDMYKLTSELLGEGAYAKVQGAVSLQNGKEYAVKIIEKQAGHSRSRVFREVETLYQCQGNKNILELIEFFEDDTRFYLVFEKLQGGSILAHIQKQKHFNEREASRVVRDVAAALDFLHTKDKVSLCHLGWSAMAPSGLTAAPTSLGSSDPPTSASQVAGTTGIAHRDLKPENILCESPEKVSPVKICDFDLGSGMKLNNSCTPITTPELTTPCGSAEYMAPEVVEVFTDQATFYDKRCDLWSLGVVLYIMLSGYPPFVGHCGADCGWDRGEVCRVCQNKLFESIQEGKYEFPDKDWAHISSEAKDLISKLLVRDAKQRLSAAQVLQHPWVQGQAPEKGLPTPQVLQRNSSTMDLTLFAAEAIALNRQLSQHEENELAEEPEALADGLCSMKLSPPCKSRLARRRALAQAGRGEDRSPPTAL
How it was run: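 MNK1 at 440 ng/mL was preincubated 15 min with 1 µM compound in 100 mM HEPES pH 7.4, 0.003% Brij-35, 0.004% Tween-20, 1 mM DTT. Then 1 mM ATP, 1.5 µM FL-Peptide 10 and 10 mM MgCl2 were added for 45 min. Mobility-shift read.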

[2] = system: Epidermal growth factor receptor (Homo sapiens), P00533 [L858R]; assay: Binding affinity to N-terminal His6-tagged human EGFR L858R mutant expressed in Sf9 cells at pH 7.4 assessed as covalent adduct at +277 Da formation at 0.3 to 1 uM incubated for 1 hrs by LC-MS analysis; conditions: dose 0.3-1 µM
How it was run: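 EGFR (694-1022) L858R or L858R/C775S as N-terminal His-GST fusions from Sf9 cells, purified by Ni affinity then SEC. Each protein at 0.5 mg/ml was incubated with compound (0.3, 1 or 3 µM) in 20 mM Tris-HCl pH 7.5, 150 mM NaCl, 1 mM TCEP, 5% glycerol, 1 h at room temperature. SDS was added to 1% final, samples boiled 95°C 10 min, then UHPLC-MS.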

[3] = biological target: Epidermal growth factor receptor (Homo sapiens, UniProt P00533, C797S/L858R/T790M); assay: Inhibition of N-terminal His6-tagged human EGFR L858R/T790M/C797S mutant expressed in Sf9 cells assessed as decrease in substrate phosphorylation using Srctide as substrate preincubated for 20 mins followed by substrate addition in presence of 5uM of ATP and measured after 45 mins by microplate reader analysis
[4] = biological target: T1, Tyrosine-protein kinase JAK3 (Homo sapiens) (UniProt P52333); assay: Inhibition of human JAK3 assessed as decrease in substrate phosphorylation using Srctide as substrate preincubated for 15 mins followed by substrate addition in presence of 1mM of ATP and measured after 45 mins by microplate reader analysis; conditions: time 60.0 min
T1 sequence (whole entry): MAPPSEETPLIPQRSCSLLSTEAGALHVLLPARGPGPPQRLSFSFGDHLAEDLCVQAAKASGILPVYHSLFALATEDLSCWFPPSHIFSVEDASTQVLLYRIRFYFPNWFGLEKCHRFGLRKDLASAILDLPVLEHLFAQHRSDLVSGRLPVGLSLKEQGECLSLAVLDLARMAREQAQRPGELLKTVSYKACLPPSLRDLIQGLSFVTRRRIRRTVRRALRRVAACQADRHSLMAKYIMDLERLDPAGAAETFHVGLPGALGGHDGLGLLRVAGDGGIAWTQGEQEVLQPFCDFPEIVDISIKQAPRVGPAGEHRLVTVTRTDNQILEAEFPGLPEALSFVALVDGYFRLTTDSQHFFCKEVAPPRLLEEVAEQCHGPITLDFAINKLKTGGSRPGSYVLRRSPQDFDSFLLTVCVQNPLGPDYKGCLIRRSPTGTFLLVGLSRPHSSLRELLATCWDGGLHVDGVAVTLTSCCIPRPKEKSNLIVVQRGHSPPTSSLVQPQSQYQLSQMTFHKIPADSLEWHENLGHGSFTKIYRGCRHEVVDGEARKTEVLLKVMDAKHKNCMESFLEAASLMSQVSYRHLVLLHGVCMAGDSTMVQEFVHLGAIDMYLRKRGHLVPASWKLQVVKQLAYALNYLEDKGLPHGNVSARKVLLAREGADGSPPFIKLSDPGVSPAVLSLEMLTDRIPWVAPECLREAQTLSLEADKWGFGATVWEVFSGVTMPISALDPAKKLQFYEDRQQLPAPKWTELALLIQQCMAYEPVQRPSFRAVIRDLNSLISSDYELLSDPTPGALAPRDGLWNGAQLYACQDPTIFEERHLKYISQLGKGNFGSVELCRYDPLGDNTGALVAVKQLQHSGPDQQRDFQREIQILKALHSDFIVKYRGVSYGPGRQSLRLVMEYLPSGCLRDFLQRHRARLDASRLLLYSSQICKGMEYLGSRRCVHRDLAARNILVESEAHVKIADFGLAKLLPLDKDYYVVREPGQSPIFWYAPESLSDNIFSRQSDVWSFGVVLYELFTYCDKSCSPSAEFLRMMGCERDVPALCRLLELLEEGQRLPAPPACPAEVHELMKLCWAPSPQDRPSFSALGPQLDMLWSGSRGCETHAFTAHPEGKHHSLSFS
How it was run: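 JAK3 at 50 ng/mL was preincubated 15 min with 1 µM compound in 100 mM HEPES pH 7.4, 0.003% Brij-35, 0.004% Tween-20, 1 mM DTT. Then 1 mM ATP, 1.5 µM Srctide and 10 mM MgCl2 were added for 45 min. Mobility-shift read.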

## C=CC(=O)Nc1cc(-c2cn(C)c3ccccc23)ncn1
[1]
  inhibition: 26.5%
[2]
  Activity: inactive
[3]
  IC50: 239 nM
[4]
  inhibition: 74.2%
